FGF22 binding – binders of human FGF22 protein, primary screen, FGF22 synaptogenesis inhibitor project, biophysical, thermal shift, single point. Fibroblast growth factor 22 (Homo sapiens), Q9HCT0. recombinant FGF22 thermal shift, SYPRO orange fluorescence; percent of sucrose octasulfate shift, DMSO zero. activity (Tm shift, normalised), % at 9.99 µM. actives 1.5% (n = 340,000). AID 651658, 2012;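 active means mean Tm shift, scaled 0 neutral to 100 positive control, at about 1.3% or above, every replicate too, limit read from the data; inconclusive means no clear call, values can overlap the other calls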
Target sequence (Q9HCT0 whole entry, looked up): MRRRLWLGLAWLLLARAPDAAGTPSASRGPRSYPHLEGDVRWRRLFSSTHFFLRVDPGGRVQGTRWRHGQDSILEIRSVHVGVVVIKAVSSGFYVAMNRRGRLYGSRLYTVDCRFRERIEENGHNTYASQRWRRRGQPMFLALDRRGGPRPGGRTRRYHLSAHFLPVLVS
XiGFP reactiv – activators of inactive X chromosome reactivation, primary screen, imaging, XiGFP fibroblasts, GFP high-content imaging, set 2. AID 743238, 2013. actives 0.055% (n = 360,000). XiGFP mouse fibroblasts, % GFP-positive cells imaging, 3 d; cells co-treated with 5-aza-dC sensitizer; scaled so ellipticine positive control = 100%. activation, % at 7.58 µM;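 active means mean normalized replicate activation at least 10% and every replicate at or above 10%; inconclusive means only one of the two criteria met; inactive means mean below 10% and not all replicates reach 10%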;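 further: 0% = median of on-plate neutral control wells and 100% = ellipticine 6 µM median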
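Material: XiGFP fibroblasts, SV40-immortalized; Buffer or medium: DMEM containing 5-aza-dC; Compound dosing: single point; Times: 3 days compound exposure.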
DENV2 CPE rescue – inhibitors of DENV2 cytopathic effect, primary screen, cell-based, plate reader, single concentration. DENV2-infected cells, cytopathic effect rescue. CPE inhibition, % at 9.99 µM. actives 1.7% (n = 350,000). AID 651640, 2012; in the data active means CPE inhibition above about 20%, passing the limit was not always enough; inconclusive means no clear call, values can overlap the other calls; tested in BHK-21 cells;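 further: 0% = median of neutral control wells and 100% = median of positive control wells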
FN deposition inh – inhibitors of fibronectin matrix deposition, primary screen, AH1F cells, Alexa488-fibronectin fluorescence, plate reader. AH1F fibroblasts, overnight. inhibition, % at 12.6 µM. actives 0.086% (n = 350,000). AID 743247, 2014;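 active means mean inhibition across replicates of 30% or more, regardless of how many single replicates reach that level; inconclusive means mean under 30% yet at least half of replicates reach 30%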;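 further: positive control wells lacked labelled fibronectin entirely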
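Assay system: AH1F fibroblasts assembling fluorescent fibronectin matrix; Amount: 10000 AH1F cells per well; Buffer or medium: DMEM, 2% serum; Probe or stimulus: Alexa488-fibronectin, 24 nM final in well; Doses: single compound dose, delivered by pin transfer; Incubation: 1 h adhesion, overnight exposure; Measured by: fluorescence 485/525 nm; Read-out: fibronectin deposition inhibition.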
SIRT5 block – SIRT5 desuccinylase inhibitors, primary screen, biochemical, fluorescence imaging, single point, set 5. NAD-dependent protein deacylase sirtuin-5, mitochondrial (Homo sapiens), Q9NXA8. Purified SirT5, succinyl-peptide AMC, trypsin-coupled fluorescence. inhibition, % at 15 µM. actives 1.1% (n = 330,000); in the data active means inhibition above about 15%; inconclusive means no clear call, values can overlap the other calls
Target sequence (Q9NXA8 whole entry, looked up): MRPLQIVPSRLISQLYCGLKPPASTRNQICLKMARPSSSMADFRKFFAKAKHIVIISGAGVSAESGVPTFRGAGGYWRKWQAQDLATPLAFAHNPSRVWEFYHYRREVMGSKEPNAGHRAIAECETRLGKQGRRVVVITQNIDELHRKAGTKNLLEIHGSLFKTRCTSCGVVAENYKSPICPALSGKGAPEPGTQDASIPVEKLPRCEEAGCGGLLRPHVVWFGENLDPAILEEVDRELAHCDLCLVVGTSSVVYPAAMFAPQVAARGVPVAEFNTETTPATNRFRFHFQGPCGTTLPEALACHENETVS
ARNT TACC3 PPI – disruptors of ARNT/TACC3 protein interaction, primary screen, biochemical, AlphaScreen, single concentration; Transforming acidic coiled-coil-containing protein 3 (Homo sapiens), Q9Y6A5; AlphaScreen His-ARNT PAS-B/GST-TACC3 binding, luminescence; TACC3 fragment carries E629A point mutation; inhibition, % at 9.99 µM; actives 0.66% (n = 390,000);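 active means mean inhibition of replicates at least 50% and at least half of replicates each reaching 50%; inconclusive means half or more replicates reach 50% but mean below 50%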;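 further: 0% = complete ARNT plus TACC3 wells and 100% = ARNT alone without TACC3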
Numbers without * were called inactive; u = inconclusive; x = no result shown; ! = repeats disagree. Only some compounds are listed: those with a hit (about 3.8% of all), similar ones and a draw of the others.

SMILES	FGF22 binding	XiGFP reactiv	DENV2 CPE rescue	FN deposition inh	SIRT5 block	ARNT TACC3 PPI
Cc1noc(C)c1S(=O)(=O)Nc1cccc2c1O[C@@H](CN(C)Cc1ccccc1)[C@@H](C)CN([C@@H](C)CO)C2=O	-0.5	-0.8	-3.4	x	-5.8	1.8
CN1CCN(C(=O)C[C@@H]2CC[C@H]3[C@@H](COC[C@@H](O)CN3CC3CCCCC3)O2)CC1	0.0	0.1	-10.5	-0.3	-3.5	0.1
CN1[C@@H]2c3ccc(-c4cncnc4)c(=O)n3C[C@@H]2[C@@H](CO)[C@@H]1C(=O)NC1Cc2ccccc2C1	-0.1	0.4	0.2	x	3.3	-0.3
COc1ccc(S(=O)(=O)Nc2cccc3c2O[C@H](CN(C)S(C)(=O)=O)[C@H](C)CN([C@H](C)CO)C3=O)cc1	-0.3	-0.1	2.0	x	-0.9	8.6
Cc1ccc(S(=O)(=O)N(C)CCCC(=O)NC(C)(C)C)cc1	0.2	0.1	0.9	5.3	6.4	-5.9
COc1ccc(S(=O)(=O)N(C)C[C@@H]2Oc3c(NS(=O)(=O)c4cccs4)cccc3C(=O)N([C@@H](C)CO)C[C@@H]2C)cc1	0.1	-0.9	0.1	x	0.8	9.2
CCCC[C@]12CCCC(=O)N1CCc1c2[nH]c2ccccc12	0.1	x	10.7	x	-2.1	0.9
Cc1ccc(C(=O)c2cc(C)sc2N)cc1	42.9*	-0.1	x	0.8	10.2	x
COc1ccccc1NC(=O)C(=O)N/N=C/c1ccc([N+](=O)[O-])s1	44.2*	0.0	-4.4	-2.3	-3.4	x
COc1cc(OC)cc(-c2nc3ccccc3c(=O)n2OC(=O)c2ccc(Br)cc2)c1	1.7*	0.2	-4.3	-8.5	1.8	6.9
COc1cccc(CN(C)CCCn2cnc3c(SC)ncnc32)c1	0.0	0.1	9.4	2.3	15.1*	x
CC(C)CNC(=O)CSc1nnc2ccccn12	43.1*	0.0	4.4	-3.7	-0.6	-6.1
Cc1ccc(S(=O)(=O)N(C)C[C@H]2Oc3c(NC(=O)NC(C)C)cccc3C(=O)N([C@H](C)CO)C[C@@H]2C)cc1	0.1	-0.5	2.4	x	-3.5	-5.4
Cc1ccc(NC(=O)COc2cccc(/C=C3\SC(=S)N(CCC(=O)O)C3=O)c2)cc1Cl	0.4	0.0	-3.1	-19.6	26.8*	7.6
O=C(Nc1nnc(Cc2ccccc2F)s1)Nc1ccccc1F	-0.2	0.1	-0.4	-0.9	-1.6	-4.0
C[C@@H]1CN([C@H](C)CO)C(=O)Cc2cc(NS(C)(=O)=O)ccc2O[C@@H]1CN(C)Cc1ccc(Oc2ccccc2)cc1	-0.1	0.0	5.2	x	5.3	-5.3
C[C@@H]1CCCCO[C@H](CN(C)S(=O)(=O)c2cccs2)[C@H](C)CN([C@H](C)CO)C(=O)c2cc(N(C)C)ccc2O1	-0.7	-0.9	12.8	x	1.0	11.7
COc1cc(C(=O)NCc2ccncc2)cc(OC)c1OC	42.9*	0.0	4.6	x	-3.8	-20.5
O=c1oc(CCO)cc2ccc(C#Cc3ccsc3)cc12	-0.2	0.0	15.6	-4.0	16.9*	1.7
O=C(CSc1ccc(-c2ccccc2)nn1)N1CCN(c2ccccc2)CC1	0.2	0.0	-13.1	0.2	18.1*	-3.3
O=C(Oc1cc(Cl)ccc1Cl)C1=CC=CN2CCS(=O)(=O)N=C12	15.6*	0.1	-1.3	-3.6	-6.8	-1.6
Cc1ccc(-c2cc(C(=O)NCc3cccnc3)no2)cc1	x	x	x	0.1	-0.3	0.0
C[C@H]1CN([C@@H](C)CO)S(=O)(=O)c2ccc(C3=CCCC3)cc2O[C@@H]1CN(C)Cc1cccnc1	0.0	0.0	30.4*	6.9	2.9	6.5
O=C(CSc1ccc2nnc(-c3ccccn3)n2n1)Nc1ccc2c(c1)OCO2	0.3	0.0	9.3	2.5	-0.6	51.0*
COCCNC(=O)C[C@@H]1C[C@@H]2c3cc(NC(=O)C4CCOCC4)ccc3O[C@@H]2[C@H](CO)O1	0.2	0.0	8.5	5.6	-0.4	-13.2
SMILES	FGF22 binding	XiGFP reactiv	DENV2 CPE rescue	FN deposition inh	SIRT5 block	ARNT TACC3 PPI
CCn1ccc(C(=O)NC2C(=O)N3C(C(=O)O)=C(C)CSC23)n1 (configuration not stated)	x	x	x	x	x	-5.5
O=C(Nc1ccc(F)cc1)N[C@H]1CC[C@H](CC(=O)N2CCCCC2)O[C@H]1CO	1.1	0.0	-4.4	x	-0.6	x
C[C@@H]1CN([C@@H](C)CO)C(=O)Cc2cc(NS(=O)(=O)c3ccccc3)ccc2O[C@@H]1CN(C)Cc1ccc(Oc2ccccc2)cc1	-0.1	0.8	25.0*	x	2.3	-1.2
C[C@H]1CN([C@@H](C)CO)C(=O)Cc2cc(NC(=O)Nc3cccc4ccccc34)ccc2O[C@@H]1CN(C)S(=O)(=O)c1ccccc1	-0.4	0.1	-3.4	x	2.0	x
C[C@@H]1CN([C@@H](C)CO)C(=O)c2cc(NS(=O)(=O)c3ccccc3)ccc2O[C@@H](C)CCCCO[C@H]1CN(C)C(=O)Cc1ccccc1	-0.5	0.0	-5.6	-8.7	4.7	-4.5
Oc1ccc(F)c2cccnc12	0.1	0.0	x	4.5	0.0	21.1
C[C@H]1CN([C@@H](C)CO)C(=O)CCCn2nncc2CO[C@H]1CN(C)Cc1ccc(Cl)c(Cl)c1	0.0	-0.5	3.4	-8.8	-4.1	-2.5
O=C1NC(=S)S/C1=C\c1cc(Cl)ccc1Cl	0.1	-0.1	2.3	-9.0	5.7	-8.8
CN(C)c1ccc2c(c1)[C@@H]1C[C@H](CC(=O)O)O[C@@H](CO)[C@@H]1O2	-1.4	0.1	3.0	x	-1.8	1.0
O=C(NC1CCCc2ccccc21)c1ccc([N+](=O)[O-])cc1 (configuration not stated)	43.5*	x	8.9	1.6	6.9	-4.3
O=C1CN(C(=O)CSc2nc(-c3ccc(Cl)cc3)cs2)c2ccccc2N1	-0.2	0.0	-2.6	7.9	15.0*	7.7

Screens from PubChem BioAssay.
